Laboratory results published in ChEMBL document CHEMBL1153346, “Structure-activity study of pentamidine analogues as antiprotozoal agents” (J Med Chem, 2009).

What was measured:
[1] = test system: L6; experiment: Cytotoxicity against rat L6 cells after 70 hrs by alamar blue assay; assay type: cell-based; conditions: L6, 70 h
Procedure, shortened: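 L6 rat myoblasts, 4000 per well, in RPMI 1640 with 2 mM L-glutamine, HEPES, NaHCO₃ and 10% FBS. Exposed to serial dilutions (DMSO ≤1%) for 70 h at 37 °C in humidified 5% CO₂. Resazurin then added for 2-3 h; fluorescence read at ex 536/em 588 nm. IC50 from sigmoidal curves; two independent runs in duplicate.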

[2] = test system: Trypanosoma brucei rhodesiense; experiment: Antiprotozoal activity against Trypanosoma brucei rhodesiense STIB900 trypomastigotes after 70 hrs by alamar blue assay; assay type: functional, organism-based
Procedure, shortened: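 Bloodstream forms, 2000 per well, in MEM with Earle's salts plus 0.2 mM 2-mercaptoethanol, 1 mM pyruvate, 0.5 mM hypoxanthine and 15% heat-inactivated horse serum. Exposed to serial dilutions (DMSO ≤1%) for 70 h at 37 °C in 5% CO₂. Resazurin then added for a further 2-6 h. IC50 from sigmoidal curves; two independent runs in duplicate.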

[3] = Selectivity index, ratio of IC50 for rat L6 cells to IC50 for Trypanosoma brucei rhodesiense STIB900 trypomastigotes; assay type: toxicity, cell-based; conditions: read-out: Ratio IC50
Procedure, shortened: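 Ratio of L6 IC50 to STIB900 IC50. L6 cells: 4000/well in RPMI 1640 with 10% FBS, 70 h at 37 °C. Bloodstream forms: 2000/well in supplemented MEM with 15% horse serum, 70 h at 37 °C. Both read by Alamar blue fluorescence; IC50s from sigmoidal curves, two independent runs in duplicate.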

[4] = test system: Plasmodium falciparum; experiment: Antiprotozoal activity after 48 hrs against chloroquine-resistant Plasmodium falciparum K1 infected erythrocytes by [3H]hypoxanthine uptake; assay type: functional, organism-based
Procedure, shortened: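 Erythrocytic stages in infected human red cells (hematocrit 1.25%, parasitemia 0.3%) in supplemented RPMI 1640 with Albumax II. Serial dilutions incubated at 37 °C in 93% N2/4% CO2/3% O2. [3H]-hypoxanthine (0.5 µCi/well) added at 48 h, then 24 h more. Incorporation counted by scintillation. IC50 from sigmoidal curves; two independent runs in duplicate.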

[5] = Selectivity index, ratio of IC50 for rat L6 cells to IC50 for chloroquine-resistant Plasmodium falciparum K1; assay type: toxicity, cell-based; conditions: read-out: Ratio IC50
Procedure, shortened: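 Ratio of L6 IC50 to K1 IC50. L6 cells: Alamar blue assay after 70 h, 37 °C. K1: [3H]-hypoxanthine incorporation in infected red cells over 48 + 24 h at 37 °C under low O2. IC50s from sigmoidal curves, two independent runs in duplicate.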

[6] = test system: Leishmania donovani; experiment: Antiprotozoal activity against Leishmania donovani MHOM/SD/62/1S-CL2D axenic amastigotes after 72 hrs; assay type: functional, organism-based
Procedure, shortened: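 L. donovani axenic amastigotes, adapted from promastigotes and grown in amastigote medium at 37 °C. 6 × 10⁴ parasites per well with 2-fold compound dilutions (DMSO ≤1%), incubated 72 h at 37 °C in humidified 5% CO₂. Growth read by tetrazolium (CellTiter) absorbance at 490 nm. IC50 from a four-parameter dose-response fit. Average of duplicate determinations.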

[7] = Selectivity index, ratio of IC50 for rat L6 cells to IC50 for Leishmania donovani MHOM/SD/62/1S-CL2D axenic amastigotes; assay type: toxicity, cell-based; conditions: read-out: Ratio IC50
Procedure, shortened: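 Amastigotes: 6 × 10⁴ parasites/well with 2-fold dilutions, 72 h at 37 °C in 5% CO2. Growth read by tetrazolium CellTiter absorbance at 490 nm; IC50 from a four-parameter dose-response fit.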

SMILES	IC50 [1] [µM]	IC50 [2] [µM]	selectivity ratio [3]	IC50 [4] [µM]	selectivity ratio [5]	IC50 [6] [µM]	selectivity ratio [7]
Fc1cc(OCCCCCOc2ccc(C3=NCCN3)c(F)c2)ccc1C1=NCCN1	23.2	4.46	5	0.544	43	52.6	0.4
N=C(N)c1ccc(OCCCCCOc2ccc(C(=N)N)cc2C(=O)O)c(C(=O)O)c1	> 165	> 18.3	–	71.8	2	–	–
CC(C)NC(=N)c1cccc(OCCCCCCOc2cccc(C(=N)NC(C)C)c2)c1	107	0.258	415	0.006	17800	11.6	9
N=C(N)c1ccc(OCCCCCOc2ccc(C(=N)N)cc2[N+](=O)[O-])c([N+](=O)[O-])c1	37.3	0.098	381	0.024	1550	11.4	3
N=C(N)c1ccc(OCCCOc2ccc(C(=O)O)cc2)cc1	167	> 257	< 0.6	> 2.8	< 60	> 100	< 2
CNC(=N)c1ccc(OCCCOc2ccc(C(=N)NC)cc2OC)c(OC)c1	177	0.057	3100	0.641	276	25.3	7
N/N=C(\N)c1ccc(OCCCCCOc2ccc(/C(N)=N/N)cc2)cc1	139	9.67	14	1.41	99	126	1
CCOC(=O)c1cc(C(=N)N)ccc1OCCCCCOc1ccc(C(=N)N)cc1C(=O)OCC	> 152	12.1	> 13	0.021	> 7240	> 50	–
CCOC(=O)c1cc(C(=N)N)ccc1OCCCCCOc1ccc(C(=N)N)cc1C(N)=O	> 165	0.011	> 15000	0.014	> 11800	52.1	> 3
N=C(N)c1ccc(S(=O)(=O)CCCCCS(=O)(=O)c2ccc(C(=N)N)cc2)cc1	> 174	28.1	> 6	0.098	> 1780	> 100	2
N=C(N)c1ccc(OCCCCCOc2ccc(N)cc2)cc1	120	1.31	91	2.24	54	> 100	1
N=C(N)c1ccc(OCCCOc2ccc(C(=N)N)cc2[N+](=O)[O-])c([N+](=O)[O-])c1	22.8	0.188	121	0.035	651	30.9	0.7
CC(C)NC(=N)c1ccc(OCCCCCOc2ccc(C(=N)NC(C)C)c(O)c2)cc1O	> 156	14.7	> 11	0.581	> 269	> 100	2
N=C(N)c1ccc(OCCCCCOc2ccc(C(=N)N)c(O)c2)cc1O	> 195	7.96	> 24	1.29	> 151	> 100	–
CC(=N)Nc1ccc(OCCCCCOc2ccc(NC(C)=N)cc2)cc1	> 202	3.04	> 66	0.048	> 4210	> 100	–
